pIC50: −log10 of the molar value. ≈ marks a conversion by molar mass, not a printed value.
Legend:
[1] = system: Mycobacterium tuberculosis H37Rv; assay: Inhibition of Bio-A in wild type Mycobacterium tuberculosis H37Rv after 9 days
Procedure, shortened: (§1)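 Wild-type Mtb H37Rv was pregrown in Sauton's medium with 1 μM biotin to OD580 1.0–1.2, washed twice in biotin-free Sauton's, and seeded at OD580 0.03 without biotin. Compounds were tested at 0.2–50 μM final, with no-compound controls, at 37 °C. OD580 was read at 9 days. MIC is the concentration giving 50% inhibition. Triplicate, two biological replicates.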

[2] = system: Mycobacterium tuberculosis; assay: Inhibition of Bio-A underexpressed in Mycobacterium tuberculosis in presence of anhydrotetracycline after 9 days
Procedure, shortened: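 BioA-overexpressing or BioA-underexpressing Mtb strains were pregrown in Sauton's with 1 μM biotin, washed twice, and seeded at OD580 0.03 in biotin-free medium with 200 ng/mL anhydrotetracycline to set BioA expression. Compounds were tested at 0.2–50 μM final at 37 °C. OD580 was read after 9 days. MIC is the concentration giving 50% inhibition. Triplicate, two biological replicates.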

[3] = Inhibition of wild type Mycobacterium tuberculosis Bio-A using KAPA as substrate after 45 mins in presence of fluorescently labeled dethiobiotin tracer
[4] = system: Mycobacterium tuberculosis H37Rv; assay: Inhibition of Bio-A in wild type Mycobacterium tuberculosis H37Rv in presence of biotin after 9 days
Procedure, shortened: as §1, with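 “with 1 μM biotin added.” for “without biotin.”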

[5] = system: Mycobacterium tuberculosis; assay: Antibacterial activity against wild type Mycobacterium tuberculosis H37Rv after 14 days; format: functional; details: 336 h

Compound | MIC50 [1] [µM] | MIC50 [2] [µM] | further results
CC(=O)c1ccc(-c2cn(Cc3cccc(Cl)c3)nn2)s1 | > 50 | > 50 | 
N#Cc1ccc(N2CCN(C(=O)c3cccc(Cl)c3)CC2)cc1 | 18.5 (≈ 6.03 µg/mL) | 44.8 | 
O=C1OCc2cc(N3CCN(C(=O)c4cccc(Cl)c4)CC3)ccc21 | 35 (≈ 12.5 µg/mL) | 1.8 | 
CCCCCC(=O)N1CCN(c2ccc(C(C)=O)cc2)CC1 | 8.7 (≈ 2.63 µg/mL) | 10.6 | 
O=C(c1cccc(Cl)c1)N1CCN(c2ccc([N+](=O)[O-])cc2)CC1 | 15.4 (≈ 5.33 µg/mL) | 4.7 | 
Cc1noc(-c2ccc(N3CCN(C(=O)c4cccc(Cl)c4)CC3)cc2)n1 | > 50 | > 50 | 
O=C1CCc2cc(N3CCN(C(=O)c4cccc(Cl)c4)CC3)ccc21 | 4.4 (≈ 1.56 µg/mL) | 0.3 | 
C/C(=N\O)c1ccc(N2CCN(C(=O)c3cccc(Cl)c3)CC2)cc1 | 20.4 (≈ 7.3 µg/mL) | 15.1 | 
CC(=O)c1ccc(N2CCN(C(=O)c3cnn(C)c3)CC2)cc1 | > 50 | 11.3 | 
COC(=O)c1ccc(N2CCN(C(=O)c3cccc(Cl)c3)CC2)cc1 | > 50 | > 50 | 
CC(=O)c1ccc(N2CCN(C(=O)c3ccc4c(c3)OCO4)CC2)cc1 | 5.6 (≈ 1.97 µg/mL) | 0.4 | pIC50 [3]: 6.81; MIC90 [4]: > 50 µM; MIC90 [1]: 23.4 µM (≈ 8.25 µg/mL); MIC [5]: 26 µM (≈ 9.16 µg/mL); MIC90 [2]: 1.7 µM
O=C(c1cccc(Cl)c1)N1CCN(c2ccc3c(c2)COC3)CC1 | 40.8 (≈ 14 µg/mL) | 12.8 | 
Cn1nnnc1-c1ccc(N2CCN(C(=O)c3cccc(Cl)c3)CC2)cc1 | > 50 | > 50 | 
O=C1CCc2cc(N3CCN(C(=O)c4ccc5c(c4)OCO5)CC3)ccc21 | 1.7 (≈ 0.619 µg/mL) | 0.3 | 
CC(=O)c1ccc(N2CCN(C(=O)c3ccc4c(c3)OCCCO4)CC2)cc1 | > 50 | 21.1 | 
CC(=O)c1ccc(N2CCN(C(=O)c3ccc4c(c3)OCCO4)CC2)cc1 | > 50 | 10.4 | 
CCC(=O)N1CCN(c2ccc(C(C)=O)cc2)CC1 | > 50 | > 50 | 
CC(=O)c1ccc(N2CCC(C(=O)c3ccc4c(c3)OCO4)CC2)cc1 | > 50 | > 50 | 

Compound | MIC50 [1] [µM] | MIC50 [2] [µM] | further results
CC(=O)c1ccc(-c2cn(Cc3cccc(Cl)c3)nn2)cc1 | 22 (≈ 6.86 µg/mL) | 24.4 | MIC50 [4]: > 50 µM
CN1Cc2cc(N3CCN(C(=O)c4cccc(Cl)c4)CC3)ccc2C1=O | 15.2 (≈ 5.62 µg/mL) | 1.2 | 
O=C(c1cccc(Cl)c1)N1CCN(c2ccc(-c3ccccn3)cc2)CC1 | > 50 | > 50 | 
CC(=O)c1ccc(N2CCN(C(=O)c3cccc(Cl)c3)CC2)cc1 | 5.1 (≈ 1.75 µg/mL) | 0.5 | 
COc1ccc(-c2ccc(N3CCN(C(=O)c4cccc(Cl)c4)CC3)cc2)nc1 | 22 (≈ 8.97 µg/mL) | 24.4 | MIC50 [4]: > 50 µM
CC(=O)c1ccc(N2CCN(C(=O)c3cncc(Cl)c3)CC2)cc1 | > 50 | > 50 | 
CC(=O)c1ccc(N2CCN(C(=O)c3ccc(Cl)c(Cl)c3)CC2)cc1 | 10.2 (≈ 3.85 µg/mL) | 1.9 | 
CC(=O)c1ccc(N2CCN(C(=O)CC(C)C)CC2)cc1 | > 50 | > 50 | 
CC(=O)c1ccc(N2CCN(C(=O)c3cscn3)CC2)cc1 | > 50 | > 50 | 
CC(=O)c1ccc(N2CCC(C(=O)c3cccc(Cl)c3)CC2)cc1 | 4.1 (≈ 1.4 µg/mL) | 6.8 | 
COc1cc(Cl)cc(C(=O)N2CCN(c3ccc(C(C)=O)cc3)CC2)c1 | 28.6 (≈ 10.7 µg/mL) | 18.3 | 
CC(=O)c1ccc(N2CCN(C(=O)c3cccnc3)CC2)cc1 | > 50 | 14.6 | 
CC(=O)c1ccc(N2CCN(C(=O)c3cc(Cl)cc(Cl)c3)CC2)cc1 | > 50 | > 50 | 
O=C(c1cccc(Cl)c1)N1CCN(c2ccc(-c3ccno3)cc2)CC1 | 6.7 (≈ 2.46 µg/mL) | 0.4 | 
CCCC(=O)N1CCN(c2ccc(C(C)=O)cc2)CC1 | > 50 | > 50 | 
CC(=O)c1cccc(N2CCN(C(=O)c3cccc(Cl)c3)CC2)c1 | > 50 | 26.6 | 
CC(=O)c1ccc(N2CCN(C(=O)c3cccc(Cl)c3)CC2)s1 | 9.9 (≈ 3.45 µg/mL) | 1.1 | 

From ChEMBL document CHEMBL4011626, “Structure-Based Optimization of Pyridoxal 5'-Phosphate-Dependent Transaminase Enzyme (BioA) Inhibitors that Target Biotin Biosynthesis in Mycobacterium tuberculosis” (J Med Chem, 2017)
